Assay outcomes deposited in PubChem BioAssay by SRMLSC.
HER2 expr 66K: inhibitors of Her2 protein expression, primary screen, SKBR-3 cells, AlphaScreen, 66K library; actives 0.69% (n = 65,000); SKBR-3 HER2 protein level, 18-24 h; stronger effect = lower value; HER2 level % of control, % at 10 µM;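 active means HER2 level under 5% of the carrier-only control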;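 further: 100% = DMSO carrier and 0% = 500 nM PU-H71 HSP90 inhibitor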
PostGolgi yeast: phenotypic screen on post-Golgi transport, primary screen | inhibition, % at 10 µM | post-Golgi transport phenotypic cell assay | AID 739, 2007 | actives 0.9% (n = 98,000);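 further: yeast cells grown in 1536-well plates; yeast grown about 18 h at 30C before absorbance read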
Ecoli tolC: growth inhibitors of E. coli tolC mutant, primary screen, strain BW25113 ΔtolC::kan, 384-well; actives 2.2% (n = 65,000); growth inhibition, % at 10 µM (by protocol); OD615;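 active means growth inhibition at or above a cutoff equal to the mean over every tested compound plus 3 SD, cut at about 60% in these data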;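 further: growth measured after 20 h incubation at 37 °C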
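test system = E. coli BW25113 ΔtolC::kan bacteria | medium = LB with kanamycin 50 µg/mL | signal = OD at 615 nm | schedule = 37 °C, 20 h exposure | evaluation = % inhibition of E. coli growth | compound dosing = one dose of 10 µM final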
PostGolgi ctrl: growth inhibition of yeast control strain, primary screen, counter-screen for post-Golgi transport modulator project. actives 5% (n = 98,000). AID 738, 2007. inhibition, % at 10 µM. efflux-deficient yeast background strain, growth absorbance A615, 16 h
Ecoli WT expand: growth inhibitors of wild-type E. coli, primary screen, strain BW25113, expanded library, OD600; OD600 absorbance; growth inhibition, % at 100 µM; actives 0.15% (n = 98,000); AID 710, 2007;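 active means growth inhibition above about 50% at one test dose, limit read from the data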;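 further: growth measured after 20 h incubation at 37 °C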
Active calls of the source: *; · = not tested or not shown. Shown are actives, neighbours in structure and some others; about 6.6% of the full set was active somewhere. Unless noted, no stated cut-off is given here; in the data, active means inhibition above about 30%; inactive means the rest.

SMILES	HER2 expr 66K	PostGolgi yeast	Ecoli tolC	PostGolgi ctrl	Ecoli WT expand
CN(c1ccccc1)S(=O)(=O)c1ccc(NC(=O)c2ccc(-c3ccccc3)cc2)cc1	·	1	·	15	-18
COc1ccccc1OCCCCCc1c(C)n[nH]c1C	71	-13	34	4	8
Cc1cccc2cc3c(nc12)SC(=NCC1CCCO1)N(Cc1ccco1)C3 (configuration not stated)	22	7	29	27	-9
CCN(CC)c1ccc(NC(=O)COc2ccc(C)cc2)cc1	95	·	15	·	·
O=c1cc(CSc2nc3ccccc3[nH]2)c2ccccc2[nH]1	·	-6	·	7	-7
O=C(Nc1nc(-c2cccs2)c(-c2ccccc2)s1)c1ccco1	105	36*	16	32*	-16
COc1ccccc1-n1c(CNc2c(C)cccc2C)nnc1SCC(=O)N1CCOCC1	86	5	8	7	-2
CCC(=O)N(CCO)Cc1cc2ccc(C)c(C)c2[nH]c1=O	65	33*	-16	-5	2
O=C(Oc1ccc2ccccc2c1Cl)N1CCCC1	86	-9	61*	7	12
CCOC(=O)c1c(-c2ccc(C)o2)csc1NC(=O)COC(=O)c1ccc(NC(N)=O)cc1	·	-7	·	0	-12
O=C(N/N=C/c1cccc(F)c1)c1csc2c1CCCC2	·	-8	·	50*	-11
Clc1ccc(OCCCc2nc(-c3ccncc3)no2)c(Cl)c1	·	92*	·	95*	16
Cc1cc(C)n(CCn2nc(C)cc2C)n1	156	-2	-32	37*	-4
CC1CC(C)(C)Nc2ccc(OC(=O)c3ccco3)cc21 (configuration not stated)	-31*	-2	9	-13	6
CC(=O)C1=NN(c2ccccc2)C2(S1)S/C(=C\c1ccccc1)C(=O)N2c1ccccc1 (configuration not stated)	·	-7	·	0	-17
O=C(c1ccccc1)c1c[nH]c2cc3c(cc2c1=O)OCCO3	112	·	-4	·	·
Cc1ccc2c(c1)CCCN2C(=O)c1ccoc1C	-29*	2	2	8	-1
COc1ccc(OC)c(S(=O)(=O)Nc2cc(OC)c(Cl)cc2OC)c1	109	4	22	20	6
Clc1ccc(-c2cnc(Oc3ccccc3)nc2)cc1	·	33*	·	-8	-8
CCCCOc1ccc(C(=O)NCc2ccccn2)cc1	123	-4	20	35*	10
